Activity calls are given as the source filed them. A value given as a limit tells only on which side of the number the result lay.

The source of these data is ChEMBL document CHEMBL4014307, “Diindolylmethane Derivatives: Potent Agonists of the Immunostimulatory Orphan G Protein-Coupled Receptor GPR84” (J Med Chem, 2017).

Experiment [1] addresses T1, G-protein coupled receptor 84 (Homo sapiens, UniProt Q9NQS5). As to the kind of experiment: Agonist activity at Gi coupled human GPR84 expressed in CHO cells assessed as inhibition of forskolin-induced cAMP accumulation at 10 uM after 15 mins in presence of [3H]-cAMP by radiometric assay relative to decanoic acid. It counts as functional, cell-based. Put shortly: (§1)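 Forskolin (10 µM) added with or without test compound for 15 min. Cells lysed in hot (90 °C) EDTA/Triton X-100 solution. cAMP measured radiometrically with bovine adrenal binding protein and [³H]cAMP, expressed as % of forskolin-alone response.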

The target of experiment [2] is T1, G-protein coupled receptor 84. The experiment is described as follows: Agonist activity at Gi coupled human GPR84 expressed in CHO cells assessed as inhibition of forskolin-induced cAMP accumulation after 15 mins in presence of [3H]-cAMP by radiometric assay. The class given is functional, cell-based. Summed up:
as §1

Experiment [3] has the same target. The experiment is described as follows: Antagonist activity at Gi coupled human GPR84 expressed in CHO cells assessed as inhibition of decanoic acid-induced receptor activation at 10 uM. It counts as cell-based.
In experiment [4] the target is Free fatty acid receptor 1 (Homo sapiens, UniProt O14842). As to the kind of experiment: Agonist activity at Gq protein coupled human FFAR1 expressed in human 1321N1 cells assessed as induction of intracellular calcium level at 10 uM measured at 1.2 secs time interval by Fluo-4-AM dye based fluorescence assay. It counts as functional, cell-based. Summed up:
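1321N1 astrocytoma cells retrovirally expressing human FFAR1, 50,000 per well, loaded 60 min at rt in dark with 3 µM Fluo-4-AM and 0.06 % Pluronic F-127 in HBSS. Compounds at 10 µM final; antagonist mode uses 30 min preincubation before TUG-424 (final 1 µM). Fluorescence at 520 nm (excitation 485 nm), 90 reads at 1.2 s intervals. Normalized to TUG-424 at 10 µM (agonist) or 1 µM (antagonist).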

The target in experiment [5] is T2, Free fatty acid receptor 4 (Homo sapiens) (UniProt Q5NUL3).
T2 sequence (whole entry): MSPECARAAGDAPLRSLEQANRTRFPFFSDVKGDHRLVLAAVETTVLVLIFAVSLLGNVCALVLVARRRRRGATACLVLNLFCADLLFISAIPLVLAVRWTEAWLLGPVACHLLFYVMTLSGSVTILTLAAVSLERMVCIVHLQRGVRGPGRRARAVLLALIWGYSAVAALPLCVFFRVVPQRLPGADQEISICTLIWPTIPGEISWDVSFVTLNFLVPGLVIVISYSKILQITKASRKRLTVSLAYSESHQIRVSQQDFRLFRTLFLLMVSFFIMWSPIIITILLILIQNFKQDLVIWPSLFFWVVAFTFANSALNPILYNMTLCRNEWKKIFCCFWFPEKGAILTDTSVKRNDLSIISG
As to the kind of experiment: Agonist activity at human FFAR4 expressed in CHO cells assessed as beta-arrestin recruitment at 10 uM after 90 mins by beta-galactosidase complementation assay. It counts as cell-based. Put shortly: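 Human FFAR4 in CHO β-galactosidase complementation cells, 30,000 per well, serum-free F12 ~4 h before assay; final DMSO 1 %, compounds 10 µM. Agonist mode: 90 min with agonist, then detection 60 min rt dark; luminescence. 3–4 experiments in duplicate.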

The target of experiment [6] is T2, Free fatty acid receptor 4 (Homo sapiens). As to the kind of experiment: Antagonist activity at human FFAR4 expressed in CHO cells assessed as inhibition of TUG-89-induced beta-arrestin recruitment at 10 uM preincubated for 30 mins followed by TUG-89 addition measured after 90 mins by beta-galactosidase complementation assay. The class given is cell-based.

Chain of Free fatty acid receptor 1 (O14842 whole entry): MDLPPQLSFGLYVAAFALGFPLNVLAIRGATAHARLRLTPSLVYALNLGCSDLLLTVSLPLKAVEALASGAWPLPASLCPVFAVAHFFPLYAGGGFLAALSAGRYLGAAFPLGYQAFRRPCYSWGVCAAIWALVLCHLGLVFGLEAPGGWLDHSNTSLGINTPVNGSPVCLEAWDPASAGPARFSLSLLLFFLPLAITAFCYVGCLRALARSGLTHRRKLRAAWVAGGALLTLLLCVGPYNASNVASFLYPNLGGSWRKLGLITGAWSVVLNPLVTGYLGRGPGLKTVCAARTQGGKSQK
T1 sequence (Q9NQS5 whole entry): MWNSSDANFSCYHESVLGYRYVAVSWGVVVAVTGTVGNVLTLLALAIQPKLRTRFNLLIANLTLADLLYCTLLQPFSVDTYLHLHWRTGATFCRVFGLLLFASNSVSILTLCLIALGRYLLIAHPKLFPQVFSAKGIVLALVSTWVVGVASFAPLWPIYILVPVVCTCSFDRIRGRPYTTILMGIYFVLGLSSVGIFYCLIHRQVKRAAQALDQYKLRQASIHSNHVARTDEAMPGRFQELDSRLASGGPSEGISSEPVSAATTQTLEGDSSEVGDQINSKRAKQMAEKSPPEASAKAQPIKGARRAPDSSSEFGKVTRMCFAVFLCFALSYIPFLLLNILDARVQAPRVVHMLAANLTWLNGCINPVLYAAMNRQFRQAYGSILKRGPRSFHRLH

For `O=C1Nc2ccccc2C1Cc1ccc2[nH]ccc2c1` (stereo not drawn), the Emax in experiment [1] was found to be 7%. The EC50 in experiment [2] is above 10 µM. Further, the inhibition result in experiment [3] and in experiment [6] was “inactive” each time. The outcome in experiment [4] and in experiment [5] was inactive.

As for `N#Cc1ccc2[nH]cc(Cc3c[nH]c4ccc(C#N)cc34)c2c1`, the Emax in experiment [1] was determined as 49%. In experiment [2], the EC50 is at least 10 µM. In addition, the inhibition result in experiment [3] and in experiment [6] was “inactive” each time. Besides, the outcome in experiment [4] and in experiment [5] was inactive.

Consider `O=C1Nc2ccccc2C1=Cc1c[nH]c2ccc(F)cc12`, for which the Emax in experiment [1] was -1%. In experiment [2], the EC50 was above 10 µM. Also, the inhibition result in experiment [3] and in experiment [6] was “inactive” in each case. Also, the result in experiment [4] and in experiment [5] was inactive.

In the case of `Clc1ccc2[nH]cc(Cc3c[nH]c4ccc(Cl)cc34)c2c1`, in experiment [1], the Emax stood at 86%. For the same molecule, the EC50 in experiment [2] was 4.96 µM. In addition, the outcome in experiment [4] and in experiment [5] was inactive. Further, the inhibition entry in experiment [6] is “inactive”.

Take `Cc1ccccc1C#Cc1ccc(CCC(=O)O)cc1`: in experiment [4], the outcome was inactive.

As for `O=[N+]([O-])c1ccc2[nH]cc(Cc3c[nH]c4ccc([N+](=O)[O-])cc34)c2c1`, the Emax in experiment [1] stood at 31%. For the same molecule, the EC50 in experiment [2] was above 10 µM. In addition, the inhibition entry in experiment [3] and in experiment [6] was “inactive” in each case. In addition, the outcome in experiment [4] and in experiment [5] was inactive.

As to `Cc1ccc2c(Cc3c[nH]c4cc(C)ccc34)c[nH]c2c1`, the Emax in experiment [1] was -22%. Besides, the EC50 in experiment [2] was above 10 µM. Further, the inhibition result in experiment [3] and in experiment [6] was “inactive” throughout. For the same molecule, the result in experiment [4] and in experiment [5] was inactive.

For `COc1ccc2c(Cc3c[nH]c4cc(OC)ccc34)c[nH]c2c1`, the Emax in experiment [1] is 31%. Further, the EC50 in experiment [2] was above 10 µM. The inhibition entry in experiment [3] and in experiment [6] was “inactive” in each case. Moreover, the result in experiment [4] and in experiment [5] was inactive.

On to `Clc1ccc(C(c2c[nH]c3ccccc23)c2c[nH]c3ccccc23)cc1`, for which the Emax in experiment [1] was -4%. Besides, the EC50 in experiment [2] was above 10 µM. The inhibition entry in experiment [3] and in experiment [6] was “inactive” each time. Besides, the result in experiment [4] and in experiment [5] was inactive.

With `COc1ccc2[nH]cc(/C=C3\C(=O)Nc4ccccc43)c2c1`, the Emax in experiment [1] was -10%. Moreover, the EC50 in experiment [2] is above 10 µM. Moreover, the inhibition result in experiment [3] and in experiment [6] was “inactive” throughout. Also, the result in experiment [4] and in experiment [5] was inactive.

As for `Clc1cc(Cl)c2c(Cc3c[nH]c4cc(Cl)cc(Cl)c34)c[nH]c2c1`, the Emax in experiment [1] amounted to 51%. In experiment [2], the EC50 is at least 10 µM. Further, the inhibition entry in experiment [3] and in experiment [6] was “inactive” each time. In addition, the result in experiment [4] and in experiment [5] was inactive.

Turning to `COc1ccc2[nH]cc(CC3C(=O)Nc4ccc(F)cc43)c2c1` (stereo not drawn), in experiment [1], the Emax was -10%. For the same molecule, in experiment [2], the EC50 is above 10 µM. Further, the inhibition result in experiment [3] and in experiment [6] was “inactive” throughout. Besides, the outcome in experiment [4] and in experiment [5] was inactive.

As to `COc1ccc2[nH]cc(CC3C(=O)Nc4ccccc43)c2c1` (stereo not drawn), the Emax in experiment [1] is -21%. Moreover, the EC50 in experiment [2] was above 10 µM. Further, the inhibition result in experiment [3] and in experiment [6] was “inactive” in each case. Further, the result in experiment [4] and in experiment [5] was inactive.

For `Fc1ccc(C(c2c[nH]c3ccccc23)c2c[nH]c3ccccc23)cc1`, the Emax in experiment [1] came out at 8%. The EC50 in experiment [2] is above 10 µM. The inhibition entry in experiment [3] and in experiment [6] was “inactive” in each case. Also, the result in experiment [4] and in experiment [5] was inactive.

Regarding `c1ccc(COc2ccc3[nH]cc(Cc4c[nH]c5ccc(OCc6ccccc6)cc45)c3c2)cc1`, in experiment [1], the Emax was found to be 36%. Besides, the EC50 in experiment [2] was above 10 µM. The inhibition entry in experiment [3] and in experiment [6] was “inactive” each time. Also, the outcome in experiment [4] and in experiment [5] was inactive.

Consider `O=C1Nc2ccc(F)cc2C1Cc1c[nH]c2ccc(F)cc12` (stereo not drawn), for which, in experiment [1], the Emax stood at 16%. In addition, the EC50 in experiment [2] was above 10 µM. Moreover, the inhibition entry in experiment [3] and in experiment [6] was “inactive” each time. In addition, the outcome in experiment [4] and in experiment [5] was inactive.

As for `O=Cc1ccc2[nH]cc(Cc3c[nH]c4ccc(C=O)cc34)c2c1`, in experiment [1], the Emax is -4%. In experiment [2], the EC50 was above 10 µM. Besides, the inhibition result in experiment [3] and in experiment [6] was “inactive” in each case. Further, the outcome in experiment [4] and in experiment [5] was inactive.

`COc1ccc(C(c2c[nH]c3ccccc23)c2c[nH]c3ccccc23)cc1`: the Emax in experiment [1] was -3%. The EC50 in experiment [2] is above 10 µM. Moreover, the inhibition result in experiment [3] and in experiment [6] was “inactive” throughout. Further, the result in experiment [4] and in experiment [5] was inactive.

`O=C(O)c1ccc2[nH]cc(Cc3c[nH]c4ccccc34)c2c1`: in experiment [1], the Emax is 5%. For the same molecule, the EC50 in experiment [2] is above 10 µM. Besides, the inhibition result in experiment [3] and in experiment [6] was “inactive” throughout. Further, the outcome in experiment [4] and in experiment [5] was inactive.

Turning to `O=[N+]([O-])c1ccc(C(c2c[nH]c3ccccc23)c2c[nH]c3ccccc23)cc1`, the Emax in experiment [1] was 6%. Moreover, the EC50 in experiment [2] was above 10 µM. The inhibition result in experiment [3] and in experiment [6] was “inactive” each time. For the same molecule, the result in experiment [4] and in experiment [5] was inactive.

As to `O=C1Nc2ccc(F)cc2/C1=C/c1c[nH]c2ccc(F)cc12`, the Emax in experiment [1] is 5%. The EC50 in experiment [2] was above 10 µM. The inhibition entry in experiment [3] and in experiment [6] was “inactive” throughout. Besides, the outcome in experiment [4] and in experiment [5] was inactive.

Take `COc1cccc2c(Cc3c[nH]c4c(OC)cccc34)c[nH]c12`: the Emax in experiment [1] turned out to be 18%. Further, the EC50 in experiment [2] was above 10 µM. In addition, the inhibition entry in experiment [3] and in experiment [6] was “inactive” throughout. In addition, the outcome in experiment [4] and in experiment [5] was inactive.

For the molecule `COC(=O)c1ccc2[nH]cc(Cc3c[nH]c4ccccc34)c2c1`, the Emax in experiment [1] is 57%. The EC50 in experiment [2] was found to be 10 µM. In addition, the outcome in experiment [4] and in experiment [5] was inactive. Further, the inhibition entry in experiment [6] was “inactive”.

For `Brc1ccc2[nH]cc(Cc3c[nH]c4ccc(Br)cc34)c2c1`, the Emax in experiment [1] was found to be 106%. Moreover, the EC50 in experiment [2] was determined as 3.44 µM. In addition, the outcome in experiment [4] and in experiment [5] was inactive. Moreover, the inhibition result in experiment [6] is “inactive”.

`COC(=O)c1ccc2[nH]cc(Cc3c[nH]c4ccc(C(=O)OC)cc34)c2c1`: the Emax in experiment [1] was 11%. Moreover, the EC50 in experiment [2] was above 10 µM. Moreover, the inhibition entry in experiment [3] and in experiment [6] was “inactive” throughout. Further, the result in experiment [4] and in experiment [5] was inactive.

As for `COc1cccc2[nH]cc(Cc3c[nH]c4cccc(OC)c34)c12`, the Emax in experiment [1] came out at 47%. In addition, in experiment [2], the EC50 is at least 10 µM. Moreover, the inhibition result in experiment [3] and in experiment [6] was “inactive” throughout. The result in experiment [4] and in experiment [5] was inactive.
